We go through 16 molecules from ChEMBL document CHEMBL3414559, “Novel C-4 heteroaryl 13-cis-retinamide Mnk/AR degrading agents inhibit cell proliferation and migration and induce apoptosis in human breast and prostate cancer cells and suppress growth of MDA-MB-231 human breast and CWR22Rv1 human prostate tumor xenografts in mice” (J Med Chem, 2015).

Assay [1] can be described thus: Growth inhibition of human SKBR3 cells by MTT assay. The format is functional. The note with it: SK-BR-3. The gist of the method:
(§1)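 Cells grown in RPMI 1640 with 10% FBS, plated at 2500 cells/well, treated across a dose range; growth read by MTT. GI50 taken from dose–response curves by nonlinear regression, at least three independent experiments.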
Background: Formazan colour is commonly taken as a measure of viable cells.

For assay [2], the system named is MDA-MB-468. The assay is described as follows: Growth inhibition of human MDA-MB-468 cells by MTT assay. In kind it is functional. The method, boiled down:
as §1

For assay [3], the system named is MDA-MB-231. Put plainly: Growth inhibition of human MDA-MB-231 cells by MTT assay. In kind it is functional. The gist of the method:
as §1

Assay [4] deals with MCF7. Put plainly: Growth inhibition of human MCF7 cells by MTT assay. In kind it is functional. The gist of the method: as §1
Assay [5] deals with LNCaP. Put plainly: Growth inhibition of human LNCAP cells by MTT assay. In kind it is functional. The method, boiled down:
as §1

Assay [6] in a line: Growth inhibition of human CWR22Rv1 cells by MTT assay. In kind it is functional, CWR22R. The note with it: 22Rv1. The gist of the method:
as §1

The nature of assay [7]: Growth inhibition of human PC3 cells by MTT assay. The format is functional. The note with it: PC-3. The gist of the method:
as §1

As usually defined, the GI50 is the concentration at which growth is held to half of that of the control. Low readings indicate more potent growth inhibition, high ones less potent growth inhibition.

On to `CC1=C(/C=C/C(C)=C/C=C/C(C)=C\C(=O)NCCc2ccc(O)cc2)C(C)(C)CC=C1c1cccnc1`, for which the 50% growth inhibitory concentration (GI50) in assay [1] is 42.2 µM; in assay [2], 50.1 µM; in assay [3] it was 26.9 µM; in assay [4], 8.75 µM.

For `CC1=C(/C=C/C(C)=C/C=C/C(C)=C\C(=O)NCc2cccc(F)c2)C(C)(C)CCC1n1ccnc1` (stereo not drawn), the GI50 stood at 4.24 µM in assay [1], 3.09 µM in assay [2], 1.65 µM in assay [3] and 1.81 µM in assay [4].

Take `CC1=C(/C=C/C(C)=C/C=C/C(C)=C\C(=O)Nc2ccccc2O)C(C)(C)CCC1n1ccnc1` (stereo not drawn): the concentration for 50% growth inhibition (GI50) is 3.89 µM in assay [1]; 3.23 µM in assay [5]; 3.03 µM in assay [2]; 4.67 µM in assay [3]; 2.23 µM in assay [6]; 1.09 µM in assay [4]. In addition, in assay [7], the GI50 turned out to be 15.5 µM.

For the molecule `CC1=C(/C=C/C(C)=C/C=C/C(C)=C/C(=O)Nc2ccc(O)cc2)C(C)(C)CCC1` [FENRETINIDE], the concentration for 50% growth inhibition (GI50) in assay [1] amounted to 3.98 µM; in assay [2], 6.02 µM; in assay [3], 11.1 µM; in assay [4], 4.65 µM.

For `CC1=C(/C=C/C(C)=C/C=C/C(C)=C\C(=O)Nc2ccccc2)C(C)(C)CC=C1c1cccnc1`, the GI50 in assay [1] was 47.4 µM; in assay [2], 39.8 µM; in assay [3] it was 25.1 µM; in assay [4], 8.32 µM.

As for `CC1=C(/C=C/C(C)=C/C=C/C(C)=C\C(=O)NCc2ccc(F)cc2)C(C)(C)CCC1n1ccnc1` (stereo not drawn), the concentration for 50% growth inhibition (GI50) turned out to be 5.5 µM in assay [1], 2.45 µM in assay [2], 1.41 µM in assay [3] and 1.93 µM in assay [4].

In the case of `CC1=C(/C=C/C(C)=C/C=C/C(C)=C\C(=O)NCCc2ccc(O)cc2)C(C)(C)CCC1n1ccnc1` (stereo not drawn), the GI50 in assay [1] is 1.41 µM; in assay [2] it was 13.5 µM; in assay [3], 2.88 µM; in assay [4] it was 1.9 µM.

In the case of `CC1=C(/C=C/C(C)=C/C=C/C(C)=C\C(=O)Nc2ccccc2)C(C)(C)CC=C1c1cncnc1`, the concentration for 50% growth inhibition (GI50) turned out to be 31 µM in assay [1], 22.9 µM in assay [2], 26.9 µM in assay [3] and 7.01 µM in assay [4].

For `CC1=C(/C=C/C(C)=C/C=C/C(C)=C\C(=O)NCc2ccc(O)cc2)C(C)(C)CC=C1c1cncnc1`, the GI50 was determined as 11.5 µM in assay [1], 19.1 µM in assay [2], 11.5 µM in assay [3] and 4.96 µM in assay [4].

Regarding `CC1=C(/C=C/C(C)=C/C=C/C(C)=C\C(=O)Nc2ccc(F)cc2)C(C)(C)CCC1n1ccnc1` (stereo not drawn), the 50% growth inhibitory concentration (GI50) in assay [1] amounted to 25.1 µM; in assay [5], 3.89 µM; in assay [2], 4.57 µM; in assay [3] it was 4.95 µM; in assay [6] it was 8.12 µM; in assay [4] it was 0.4 µM. This molecule yielded a concentration for 50% growth inhibition (GI50) in assay [7] of 30.2 µM.

For the molecule `CC1=C(/C=C/C(C)=C/C=C/C(C)=C/C(=O)O)C(C)(C)CCC1` [TRETINOIN], the concentration for 50% growth inhibition (GI50) in assay [1] was 22.9 µM; in assay [2], 14.1 µM; in assay [3] it was 14.1 µM.

As to `CC1=C(/C=C/C(C)=C/C=C/C(C)=C\C(=O)Nc2ccc(O)cc2)C(C)(C)CCC1n1ccnc1` (stereo not drawn), the concentration for 50% growth inhibition (GI50) in assay [1] was 3.89 µM; in assay [5], 3.54 µM; in assay [2] it was 6.83 µM; in assay [3], 13.1 µM; in assay [6] it was 3.89 µM; in assay [4] it was 1.99 µM. The same molecule displayed a GI50 in assay [7] of 11.7 µM.

With `CC(O)(CS(=O)(=O)c1ccc(F)cc1)C(=O)Nc1ccc(C#N)c(C(F)(F)F)c1` (stereo not drawn) [BICALUTAMIDE], the concentration for 50% growth inhibition (GI50) stood at 2.61 µM in assay [5], 3.81 µM in assay [6] and 9.15 µM in assay [7].

On to `CC1=C(/C=C/C(C)=C/C=C/C(C)=C\C(=O)NCCc2ccc(O)cc2)C(C)(C)CC=C1c1cncnc1`, for which the GI50 was determined as 24 µM in assay [1], 23.4 µM in assay [2], 14.5 µM in assay [3] and 2.96 µM in assay [4].

In the case of `CC1=C(/C=C/C(C)=C/C=C/C(C)=C\C(=O)NCc2ccccc2)C(C)(C)CCC1n1ccnc1` (stereo not drawn), the GI50 in assay [1] is 10.7 µM; in assay [5], > 100 µM; in assay [2] it was 7.24 µM; in assay [3] it was 5.88 µM; in assay [6] it was > 100 µM; in assay [4], 9.77 µM. In addition, the concentration for 50% growth inhibition (GI50) in assay [7] is > 100 µM.

Regarding `CC(=O)C1=C(O)C=C2Oc3c(C(N)=O)c(O)cc(O)c3[C@@]2(C)C1=O`, the GI50 in assay [1] was 26 µM; in assay [2] it was 47.9 µM; in assay [3] it was 43.6 µM.
